Test results: ChEMBL document CHEMBL3217642, “Mechanistic insight into inhibition of two-component system signaling” (Medchemcomm, 2013)
pIC50, pKd: −log10 of the molar value. Activity calls are given as the source filed them. The calls are words filed in the database; no cut-off is given here.

Columns and labels:
Thermotoga maritima [1] = test: Displacement of BODIPY-FL-ATP-gamma-S from Thermotoga maritima histidine kinase HK853 at 1 mM to 600 uM
Method in brief: (§1)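 Purified HK853 (600 ng) in 50 mM Tris–HCl, 0.2 M KCl, 5 mM MgCl2, pH 7.8 preincubated 30 min with varied analogue concentrations (DMSO ≤5% v/v), then labeled with BODIPY-FL-ATPγS (2 μM final), 1 h RT in dark. Quenched with SDS loading buffer (unheated), resolved by SDS-PAGE, fluorescence band intensity integrated; gels then coomassie stained.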

[2] = Inhibition of Thermotoga maritima histidine kinase HK853 autophosphorylation; method in brief: as §1
Thermotoga maritima [3] = test: Induction of Thermotoga maritima histidine kinase HK853 aggregation up to 1000 uM by gel based assay
Method in brief: (§2)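 Purified HK853 (0.44 μM) in 20 mM HEPES pH 7.5, with or without 0.1% final Triton X-100, incubated with varied analogue concentrations (DMSO ≤5% v/v) 4 h RT. Read by native-PAGE with silver staining (band disappearance), and by SDS-PAGE after BS3 crosslinking (100-fold molar excess, 2 h RT, quenched with 20 mM ammonium bicarbonate) with silver staining.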

[4] = Binding affinity to Thermotoga maritima histidine kinase HK853 by STD-NMR analysis
Thermotoga maritima [5] = test: Inhibition of Thermotoga maritima histidine kinase HK853 autophosphorylation at 10 mM; method in brief: as §1
Thermotoga maritima [6] = test: Binding affinity to Thermotoga maritima histidine kinase HK853 D411A mutant by STD-NMR analysis
Thermotoga maritima [7] = test: Induction of Thermotoga maritima histidine kinase HK853 aggregation up to 10 mM by gel based assay; method in brief: as §2
Thermotoga maritima [8] = test: Inhibition of Thermotoga maritima histidine kinase HK853 autophosphorylation up to 10 mM; method in brief: as §1
Thermotoga maritima [9] = test: Binding affinity to Thermotoga maritima histidine kinase HK853 by STD-NMR analysis in presence of ADP

| inhibition (Thermotoga maritima [1]) | pIC50 [2] | Compound | pKd [4] | other results |
| --- | --- | --- | --- | --- |
| Active |  | CCCCCCCCCCOc1ccc(CCNC(=N)N)cc1 |  |  |
|  | 4.36 | C/C(=C/CC(C)(C)/C=C/C(=O)N[C@@H](Cc1c[nH]c2ccccc12)C(=O)O)CC/C=C(\C)Br |  |  |
|  |  | N=C(N)NCCc1ccc(O)cc1 | 2.62 | inhibition (Thermotoga maritima [3]): inactive; inhibition (Thermotoga maritima [5]): inactive; Activity (Thermotoga maritima [6]): inactive |
|  | 4.52 | CCCN(C(=O)/C(C#N)=C(/C)O)c1nc(-c2ccc(C(C)(C)C)cc2)cs1 |  |  |
|  |  | CS(=O)(=O)c1ccc(CCNC(=N)N)cc1 | 3.24 | Activity (Thermotoga maritima [7]): inactive; inhibition (Thermotoga maritima [8]): Active; Activity (Thermotoga maritima [9]): inactive |
| Active |  | CCCCCCCOc1ccc(CCNC(=N)N)cc1 |  |  |
